The target in assay [1] is T1, Replicase polyprotein 1ab (Middle East respiratory syndrome-related coronavirus (isolate UnitedKingdom/H123990006/2012) (Betacoronavirus England 1) (Humancoronavirus EMC), UniProt K9N7C7). Put plainly: Binding affinity to MERS-CoV papain-like protease by SPR analysis. An outline of the steps: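 SPR on Biacore T200. Enzyme at 50 µg/mL in 10 mM sodium acetate pH 5.5 amine-coupled to CM5 chip (~10,000 RU); blank flow cells as reference. Compounds 0-50 µM (2-fold series) in PBSP + 0.5 mM TCEP, 2% DMSO, 30 µL/min, 25°C; double-referenced. KD from steady-state responses fit to rectangular hyperbola; rate constants from global 1:1 Langmuir fit.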

The target of assay [2] is Replicase polyprotein 1ab (Middle East respiratory syndrome-related coronavirus (isolate UnitedKingdom/H123990006/2012) (Betacoronavirus England 1) (Humancoronavirus EMC)) (UniProt K9N7C7). Put plainly: (§1) Inhibition of MERS-CoV papain-like protease using Z-Arg-Leu-Arg-Gly-Gly-AMC as substrate preincubated for 5 mins followed by substrate addition and measured for 10 mins by fluorescence assay. Also noted: concentration or dose not given beside the values.
Target sequence in this assay (K9N7C7 854-2740 limits assumed): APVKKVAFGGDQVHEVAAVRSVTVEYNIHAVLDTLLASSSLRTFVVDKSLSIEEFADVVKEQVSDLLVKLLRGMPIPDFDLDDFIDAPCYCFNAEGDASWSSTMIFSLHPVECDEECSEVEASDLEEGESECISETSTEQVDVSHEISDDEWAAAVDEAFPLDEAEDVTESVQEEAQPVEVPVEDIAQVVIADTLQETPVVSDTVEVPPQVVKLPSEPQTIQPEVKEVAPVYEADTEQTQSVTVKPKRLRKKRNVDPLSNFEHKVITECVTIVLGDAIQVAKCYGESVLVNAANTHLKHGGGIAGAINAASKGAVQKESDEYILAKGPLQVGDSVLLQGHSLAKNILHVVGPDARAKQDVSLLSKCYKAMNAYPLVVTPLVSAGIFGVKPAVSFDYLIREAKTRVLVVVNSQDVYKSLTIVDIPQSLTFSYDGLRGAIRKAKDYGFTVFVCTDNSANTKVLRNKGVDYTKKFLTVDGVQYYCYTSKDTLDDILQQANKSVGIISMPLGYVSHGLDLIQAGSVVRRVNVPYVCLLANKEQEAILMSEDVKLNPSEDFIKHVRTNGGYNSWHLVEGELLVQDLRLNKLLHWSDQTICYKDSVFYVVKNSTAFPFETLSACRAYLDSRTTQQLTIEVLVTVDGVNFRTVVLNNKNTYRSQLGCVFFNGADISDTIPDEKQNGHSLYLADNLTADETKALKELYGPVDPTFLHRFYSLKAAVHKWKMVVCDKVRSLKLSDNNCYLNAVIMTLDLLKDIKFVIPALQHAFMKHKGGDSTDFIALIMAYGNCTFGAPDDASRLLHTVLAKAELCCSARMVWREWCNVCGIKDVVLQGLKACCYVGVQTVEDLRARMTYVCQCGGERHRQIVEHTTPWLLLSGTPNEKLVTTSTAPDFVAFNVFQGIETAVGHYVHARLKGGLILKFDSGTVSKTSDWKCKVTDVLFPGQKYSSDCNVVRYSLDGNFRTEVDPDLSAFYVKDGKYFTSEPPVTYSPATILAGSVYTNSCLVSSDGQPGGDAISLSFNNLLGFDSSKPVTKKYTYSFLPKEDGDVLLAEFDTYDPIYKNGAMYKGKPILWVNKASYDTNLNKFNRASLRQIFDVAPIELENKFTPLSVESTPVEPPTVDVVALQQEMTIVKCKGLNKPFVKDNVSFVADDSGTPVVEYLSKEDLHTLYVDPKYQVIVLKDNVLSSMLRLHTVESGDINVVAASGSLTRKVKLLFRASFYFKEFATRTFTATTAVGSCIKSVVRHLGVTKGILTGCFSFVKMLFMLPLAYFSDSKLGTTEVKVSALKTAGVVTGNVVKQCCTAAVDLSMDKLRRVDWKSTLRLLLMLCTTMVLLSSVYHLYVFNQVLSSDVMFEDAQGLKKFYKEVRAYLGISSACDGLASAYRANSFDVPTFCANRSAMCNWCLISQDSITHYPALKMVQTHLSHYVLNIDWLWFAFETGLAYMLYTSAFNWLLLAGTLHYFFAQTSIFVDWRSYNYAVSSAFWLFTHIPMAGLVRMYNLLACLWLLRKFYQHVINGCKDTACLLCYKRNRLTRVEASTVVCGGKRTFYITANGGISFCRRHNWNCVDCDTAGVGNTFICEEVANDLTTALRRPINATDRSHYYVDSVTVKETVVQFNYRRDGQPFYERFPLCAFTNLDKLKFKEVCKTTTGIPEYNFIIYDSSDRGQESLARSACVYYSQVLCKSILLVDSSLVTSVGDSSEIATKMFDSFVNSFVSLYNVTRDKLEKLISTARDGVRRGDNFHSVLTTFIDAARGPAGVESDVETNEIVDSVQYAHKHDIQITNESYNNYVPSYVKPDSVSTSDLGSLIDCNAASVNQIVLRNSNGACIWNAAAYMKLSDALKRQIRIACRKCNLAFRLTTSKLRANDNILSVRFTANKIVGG

The target of assay [3] is T1, Replicase polyprotein 1ab. Described as §1.
For assay [4], the target named is Replicase polyprotein 1ab (Middle East respiratory syndrome-related coronavirus (isolate UnitedKingdom/H123990006/2012) (Betacoronavirus England 1) (Humancoronavirus EMC)) (UniProt K9N7C7). The experiment in a line: Inhibition of MERS-CoV papain-like protease at 50 uM using Z-Arg-Leu-Arg-Gly-Gly-AMC as substrate preincubated for 5 mins followed by substrate addition and measured for 10 mins by fluorescence assay relative to control. An outline of the steps:
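Confirmation retest run by hand in triplicate at room temperature. Buffer: 50 mM HEPES pH 7.5, 0.01% Triton X-100, 0.1 mg/mL BSA, 2 mM DTT. Enzyme and compound preincubated 5 min, then Z-RLRGG-AMC added to 50 µM final. AMC fluorescence (ex 360/em 450 nm) followed continuously; percent inhibition calculated against DMSO control.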

Assay [5] concerns the target T1, Replicase polyprotein 1ab. Put plainly: Competitive-inhibition of MERS-CoV papain-like protease using varying levels of Z-Arg-Leu-Arg-Gly-Gly-AMC as substrate by Dixon-plot analysis.
In assay [6] the target is Replicase polyprotein 1ab (Middle East respiratory syndrome-related coronavirus (isolate UnitedKingdom/H123990006/2012) (Betacoronavirus England 1) (Humancoronavirus EMC)) (UniProt K9N7C7). The experiment in a line: Reversible inhibition of MERS-CoV papain-like protease assessed as recovery of enzyme activity at 125 times IC50 using Z-Arg-Leu-Arg-Gly-Gly-AMC as substrate incubated for 1 hr followed by 2-fold dilution and measured by fluorescence assay. An outline of the steps: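 Dilution method: 4 µM enzyme incubated with compound for 1 h at room temperature in HEPES pH 7.5 assay buffer (2 mM DTT, 0.1 mg/ml BSA, 0.01% Triton X-100). DMSO-only enzyme served as control. Both samples diluted 2-fold, then seven further 2-fold dilutions. Activity read at each step with the continuous Z-RLRGG-AMC fluorescence assay.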

For assay [7] the target is unchanged. The experiment in a line: Binding affinity to 15N-labelled His-tagged Apo-MRES-CoV papain-like protease by TROSY [1H-15N] spectroscopy.
For assay [8] the target is unchanged. Put plainly: Binding affinity to MERS-CoV papain-like protease in presence of Z-Arg-Leu-Arg-Gly-Gly-AMC by SPR analysis. An outline of the steps: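 MERS-CoV PLpro was amine-coupled to a CM5 chip (~10,000 RU), with unmodified reference cells. Compounds (0-50 µM, 2-fold series) were injected with 500 µM Z-RLRGG-AMC substrate present, in PBSP + 0.5 mM TCEP + 2% DMSO at 30 µL/min and 25°C. Data were double-referenced, and KD came from a steady-state hyperbolic fit.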

Calls of active or inactive are those of the source. No cut-off for these calls is given here. A value given as a limit tells only on which side of the number the result lay.

T1 sequence (K9N7C7 854-2740 limits assumed): as above

For the compound `COCC(=O)/C=C1\Sc2ccccc2N1C`, in assay [1], the Kd was 7.6 to 112 µM.
`Cc1ccc(S(=O)(=O)n2c(C)cc(C)nc2=O)cc1` showed an inhibition in assay [2] of 11%.
The same measure, in the same setting: for `CC1CCCC(C)N1S(=O)(=O)c1ccc(N)cc1` (configuration not stated) the value was 7%.
For the compound `Cc1cc(C)n(S(=O)(=O)c2ccc(N)cc2)c(=O)n1`, the inhibition in assay [2] was 73%; in assay [4], greater than 50%. The IC50 in assay [3] stood at 20 µM. In assay [1], this compound registered a Kd of 7.6 to 9.3 µM. Moreover, affinity in assay [5] was put at a Ki of 36.6 µM. The inhibition result in assay [6] was “Active”. Moreover, in assay [7], the result was Active.
In assay [1], `Cn1c(=O)c2c(nc(NN=C3C(=O)NC(=O)NC3=O)n2C)n(C)c1=O` yielded a Kd of 7.6 to 112 µM.
Compound `Cc1ccc(C)c(CSc2nc(C3CCCCC3)c(C#N)c(=O)[nH]2)c1` had a Kd in assay [1] of 7.6 to 112 µM.
`O=C(O)c1cc(/C=C/c2ccc(N3CCOCC3)cc2)nc2ccccc12`: the Kd in assay [1] was in the range of 7.6 to 112 µM.
Regarding `Nc1ccc([N+](=O)[O-])cn1`, in assay [3], inhibition was half-maximal at 137 µM (IC50).
Same read-out and setting: to `O=[N+]([O-])c1ccc(Cl)c2nonc12` belongs 141 µM.
Compound `O=C(O)c1cc(/N=N/c2ccc(S(=O)(=O)Nc3ccccn3)cc2)ccc1O` [SULFASALAZINE] returned a Kd in assay [1] of 7.6 to 112 µM.
As to `O=Cc1ccc(O)c(O)c1` [PROTOCATECHUALDEHYDE], the IC50 in assay [3] came to 239 µM.
As for `O=C(NC1=CC=CC2C(=O)C=C(c3nn[nH]n3)OC12)c1ccc(OCCCCc2ccccc2)cc1` (configuration not stated), the inhibition in assay [4] is greater than 50%. Further, in assay [8], the outcome was inactive.
In assay [2], `Nc1ccc(S(=O)(=O)N2CC(=O)NC(=O)C2)cc1` came in with an inhibition of 16%.
`O=[N+]([O-])c1ccc(O)c(O)c1` [4-Nitrocatechol] had an IC50 in assay [3] of 145 µM.
Take `CC(=O)Nc1ccc(S(=O)(=O)n2c(C)cc(C)nc2=O)cc1`: the inhibition in assay [2] is 2%.

The values above are taken from ChEMBL document CHEMBL4392846, “Identification and design of novel small molecule inhibitors against MERS-CoV papain-like protease via high-throughput screening and molecular modeling” (Bioorg Med Chem, 2019).
